Screening data: PubChem, several laboratories
HUVEC prolif 384: human endothelial cell proliferation inhibition; HUVEC proliferation, CellTiter-Glo luminescence, 72 h; active compounds read low; viability, % at 10 µM (by protocol); 86,000 tested, 1.1% active;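 active means viability at or below 30%; inactive means viability above 30%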;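 further: 100% = median luminescence of DMSO-only cell control wells on each plate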
H69AR inhibit: blocks growth of human H69AR lung tumor cells; H69AR lung tumor viability, ATP luminescence, 72 h; active compounds read low; viability, % at 10 µM; 85,000 tested, 6% active;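 active means viability at or below 40%; inactive means viability above 40%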;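 further: multidrug resistant small cell line overexpressing MRP-1 efflux transporter; 100% = mean luminescence of untreated control wells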
Jurkat tox 60K: cytotoxic compounds reducing Jurkat cell viability. 56,000 tested, 1.2% active. AID 463. inhibition, % at 4 µM. Jurkat E6.1 viability, ATP luminescence, 48 h;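 active means inhibition above the mean inhibition of all tested compounds plus 3 SD, cut at about 28% in these data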
Lung fibro prol: blocks proliferation of human lung fibroblasts | LL 47 human lung fibroblast viability, ATP luminescence; active compounds read low | viability, % at 10 µM | 85,000 tested, 1.1% active;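 active means viability at or below 50% in the single dose screen; inactive means viability above 50%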;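 further: compound exposure lasted 72 h before the ATP readout; 100% = median luminescence of untreated cell-only wells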
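Material: human lung fibroblast line LL 47, low passage; Evaluation: viability percentage against median untreated-cell control; Buffer or medium: 15% FBS in IMEM; Incubation: 72 h compound exposure at 37 °C after overnight plating; Dosing: 0.1% DMSO in all compound wells; Measured by: CellTiter-Glo luminescence.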
Starred values were filed as active, the others as inactive; nt = no result shown. In the library only some 6.4% were active in any assay of this set; here they are far more common.

SMILES	HUVEC prolif 384	H69AR inhibit	Jurkat tox 60K	Lung fibro prol
O=c1c2ccccc2sn1-c1cc(S(=O)(=O)N2CCOCC2)ccc1N1CCOCC1	nt	nt	1	nt
COc1ccc(NC(=O)Nc2nnc(-c3ccccc3SCc3ccccc3)s2)cc1	69	48	nt	95
CCC(C)NS(=O)(=O)c1ccc(S(=O)(=O)N2CCCC3(CCCCC3)C2)cc1 (configuration not stated)	101	93	nt	93
Cc1c(C(=O)OC2CCCC2)[nH]c2c1C(=O)CC(c1ccco1)C2 (configuration not stated)	32	28*	100*	55
Clc1ccc(Nc2ncnc3c2cnn3-c2ccccc2)cc1	93	95	1	100
C(=C\c1ccccc1)/CN1CCN(C(c2ccccc2)c2ccccc2)CC1	89	23*	nt	96
CCOc1ccc(C2=Nn3c(nnc3-c3ccc(OC)cc3)SC2)cc1	49	14*	62*	49*
CCOCCCNC(=O)c1cc2sc(Cl)cc2n1CC	63	36*	2	100
COc1ccc(N/N=C(/Oc2ccc([N+](=O)[O-])cc2)C(C)=O)cc1	98	91	nt	98
CSc1nnc(-c2sc3cc(Cl)ccc3c2Cl)n1C	62	27*	4	93
Cn1c(=O)c2c(nc(NCc3ccc4c(c3)OCO4)n2Cc2ccc(F)cc2)n(C)c1=O	57	23*	nt	84
COc1ccc(CC(=O)Nc2nc3ccccc3s2)cc1S(=O)(=O)N1CCOCC1	108	78	7	93
Cc1c(NC(=O)c2cc3nc(-c4ccc(Br)cc4)cc(C(F)(F)F)n3n2)c(=O)n(-c2ccccc2)n1C	103	0.6*	nt	46*
CCOC(=O)C1=C(C)NC(SCC(=O)Nc2cc(C)on2)=C(C#N)C1c1cccs1 (configuration not stated)	73	63	-7	88
Cc1ccc(CC(=O)Nc2cccc(C)n2)cc1	105	86	nt	113
O=c1c2c3nc4ccccc4nc3n(/N=C/c3cccs3)c2ncn1-c1ccccc1	84	30*	1	105
CCN(CC)C(=O)c1csc(Nc2ccc(C)cc2)n1	99	nt	2	96
CCOc1ccc2cc(C#N)c(SCC(=O)N3CCOCC3)nc2c1	111	52	7	98
CCCCCCc1nnc(N)s1	105	99	nt	99
C=C(C)COc1ccc(-c2ncncc2Oc2ccc(OC)cc2)c(O)c1	89	48	4	98
COC(=O)C1C(=O)c2c([nH]c(C(=O)OC3CCCC3)c2C)CC1C (configuration not stated)	90	70	nt	90
CCc1ccc2[nH]c(=O)c(CN(CCCN3CCOCC3)C(=O)Nc3ccccc3)cc2c1	73	65	-4	95
COc1ccc(C2C3=C(Nc4ncnn42)c2ccccc2CCC3)cc1 (configuration not stated)	96	86	nt	97
COc1ccc(OC)c(-n2nnnc2SCC(=O)Nc2nc(C)c(C)s2)c1	78	20*	5	97
O=c1c2ccccc2sn1-c1cc(S(=O)(=O)N2CCOCC2)ccc1N1CCCC1	73	1.0*	nt	55
SMILES	HUVEC prolif 384	H69AR inhibit	Jurkat tox 60K	Lung fibro prol
COc1cc2c(cc1NC(=O)C(c1ccccc1)c1ccccc1)CCCC2	99	91	nt	92
CCc1ccc2oc(-c3cc(N)ccc3O)nc2c1	82	32*	0	68
Cc1cccc2cc(CN(CC3CCCO3)C(=O)NC3CCCCC3)c(=O)[nH]c12 (configuration not stated)	102	74	10	95
CC1CCN(S(=O)(=O)c2ccc3c(c2)C(=NO)c2cc(S(=O)(=O)N4CCC(C)CC4)ccc2-3)CC1	2.8*	0.9*	nt	2.3*
Nc1nnc(SCC(=O)NC23CC4CC(CC(C4)C2)C3)s1	90	95	nt	96
N#CCCn1c(Cl)nc2ccccc21	99	98	-7	87
CCC(C)c1ccc2oc(-c3ccc(NC(=O)Cn4cnc5c(=O)n(C)c(=O)n(C)c54)cc3)nc2c1 (configuration not stated)	42	25*	-2	34*
CCOc1cc2c3c(c1)C1(C(=O)N3C(C)(C)C=C2C)C(C#N)=C(N)Oc2cc(O)ccc21 (configuration not stated)	46	33*	-2	83
CCSc1nc(-c2ccco2)ccc1C#N	87	78	7	91
Cc1cc(-c2nc3ncccc3o2)ccc1NC(=O)CC(C)C	nt	nt	-10	nt
C1=C(CCNC2=NCCCCC2)CCCC1	100	93	-3	99
COc1cccc(C(=O)Nc2nnc(-c3ccc(F)cc3)o2)c1	56	37*	2	91
O=C(COC(=O)C1CCCCC1)Nc1ccc(N2CCCCC2)cc1	98	38*	nt	95
CC(C)C(=O)c1cn(CC(=O)N2CCCc3ccccc32)c2ccccc12	77	36*	nt	96
COc1ccc(C(NC(C)=O)c2ccc3cccnc3c2O)c(OC)c1 (configuration not stated)	2.4*	0.9*	86*	15*
CCc1cccc(NC(=O)CN(c2ccc(OC)cc2)S(=O)(=O)c2c(C)n[nH]c2C)c1	78	80	-3	91
c1csc(CCNc2ncnc3sc4c(c23)CCC4)c1	63	53	40*	85
c1ccc(COc2ccc(OCCCN3CCCCC3)cc2)cc1	88	72	nt	92
O=c1cc(NC2CCCCC2)c2ccccc2o1	90	45	nt	88
CCOc1ccc(OCCSc2nc3ccccc3[nH]2)cc1	95	85	nt	99
Cn1c(N)c(C(=O)COC(=O)C2(c3ccc(Cl)cc3)CCCC2)c(=O)n(C)c1=O	101	95	nt	97
Cn1c(/C=C/c2ccc([N+](=O)[O-])o2)nc2ccccc2c1=O	16*	-0.5*	nt	5.2*
CC(C)(C)OC(=O)N1CCCC1C(=O)NC(Cc1ccccc1)C(=O)O (configuration not stated)	106	110	-8	97
N#CC1=C(N)Oc2n[nH]c(-c3cccs3)c2C1C1CCCCC1 (configuration not stated)	72	38*	nt	100
COc1ccc(Nc2ncnc3c2cnn3-c2ccccc2)cc1OC	90	37*	7	112
SMILES	HUVEC prolif 384	H69AR inhibit	Jurkat tox 60K	Lung fibro prol
CCCn1c(N)c(C(=O)CSc2nc(C)cs2)c(=O)n(C)c1=O	93	101	nt	103
CCSC1(SCC)N=C(N)C2(C#N)C(c3ccc(F)cc3)C12C#N (configuration not stated)	9.6*	0.8*	nt	3.8*
COc1ccc(Cc2nnc(NC(=O)Cn3cnc4c3c(=O)n(C)c(=O)n4C)s2)cc1	96	108	nt	96
COC(=O)C1=C(O)C(C(=O)OC)C(c2ccc(C)cc2)C(C#N)(C#N)C1c1ccc(C)cc1 (configuration not stated)	80	4.0*	nt	83
COc1ccc(C)cc1NC(=O)C1CCCN(S(=O)(=O)c2c(C)noc2/C=C/N(C)C)C1 (configuration not stated)	85	98	4	99
CCN1CCN(c2cc(-c3ccccc3)nc3cc(-c4cccc(F)c4)nn23)CC1	22*	41	nt	90
O=C(NCC1CCCO1)C(c1cccs1)N(Cc1cccs1)C(=O)Cn1nnc(-c2cccs2)n1 (configuration not stated)	94	83	nt	103
CCC/S(CC1CC1(Cl)Cl)=N\S(=O)(=O)c1ccc(C)cc1 (configuration not stated)	81	105	nt	96
